KLK5 inh: human KLK5 protease inhibitors, primary screen, biochemical, 1536-well; recombinant hK5, fluorogenic AMC substrate cleavage; Kallikrein-5 (Homo sapiens), Q9Y337; AID 873, 2007; inhibition, % at 5 µM; actives 0.59% (n = 210,000);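 active = inhibition of 40% or more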;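 also: 0% = enzyme controls without compound and 100% = no-enzyme blanks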
FXIa inh 1536: human FXIa protease inhibitors, primary screen, biochemical, 1536-well; inhibition, % at 5 µM; AID 798, 2007; purified FXIa, Boc-Glu-Ala-Arg-AMC fluorogenic substrate; actives 0.14% (n = 220,000); Coagulation factor XI (Homo sapiens), P03951;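 active = inhibition of at least 40%; inactive = inhibition below 40%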;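 also: fluorescence of freed AMC excited at 355 nm; 0% = enzyme without compound and 100% = no enzyme blank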
Target sequence (P03951 19-387 limits assumed): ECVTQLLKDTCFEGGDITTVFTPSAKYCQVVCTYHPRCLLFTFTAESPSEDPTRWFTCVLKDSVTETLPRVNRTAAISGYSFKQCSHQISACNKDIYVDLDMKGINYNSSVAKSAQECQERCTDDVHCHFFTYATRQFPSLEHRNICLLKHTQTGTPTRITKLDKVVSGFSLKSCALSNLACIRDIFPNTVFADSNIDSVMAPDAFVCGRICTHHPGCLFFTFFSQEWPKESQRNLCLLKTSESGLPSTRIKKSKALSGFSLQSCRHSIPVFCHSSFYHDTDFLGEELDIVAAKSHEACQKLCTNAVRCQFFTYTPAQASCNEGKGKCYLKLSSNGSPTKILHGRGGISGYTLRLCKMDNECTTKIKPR
Target sequence (P03951 388-625 limits assumed): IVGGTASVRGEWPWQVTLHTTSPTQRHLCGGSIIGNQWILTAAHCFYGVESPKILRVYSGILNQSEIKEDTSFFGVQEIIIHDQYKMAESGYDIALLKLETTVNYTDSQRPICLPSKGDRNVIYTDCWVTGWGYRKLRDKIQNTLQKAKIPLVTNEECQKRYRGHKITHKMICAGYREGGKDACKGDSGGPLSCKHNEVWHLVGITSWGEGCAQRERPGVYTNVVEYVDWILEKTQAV
thrombin 1536: human alpha-thrombin inhibitors, primary screen, counter-screen for coagulation protease inhibitor project, biochemical, 1536-well, fluorogenic AMC substrate; Prothrombin (Homo sapiens), P00734; Boc-VPR-AMC fluorogenic substrate cleavage; inhibition, % at 5 µM; actives 0.26% (n = 220,000);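 active = inhibition at or above 40%; inactive = inhibition below 40%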;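 also: 0% = enzyme with no compound and 100% = wells without enzyme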
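Material: human alpha-thrombin protein; Also added: Boc-VPR-AMC substrate, 15 µM final; Timing: enzyme reaction carried out at room temperature; Signal: fluorescence, ex 355 nm, em 460 nm; Measure: % inhibition of thrombin; Controls: enzyme without compound as high, wells lacking enzyme as low.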
FXIIa inh 1536: human FXIIa protease inhibitors, primary screen, biochemical, 1536-well. Coagulation factor XII (Homo sapiens), P00748. purified FXIIa, Boc-QGR-AMC fluorogenic substrate, 2 h. inhibition, % at 5 µM. actives 0.3% (n = 220,000); in the data active = inhibition above about 40%;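 also: 0% = enzyme with no compound and 100% = blank without enzyme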
Calpain2 inh: inhibitors of pig calpain II, primary screen, biochemical, fluorogenic peptide substrate, 1536-well; purified calpain II, 30 min; inhibition, % at 16 µM; actives 0.37% (n = 220,000); AID 1236, 2008;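 active = inhibition above about 50%, limit read from the data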
Active calls of the source: *; x = no result given. A selection: hits, their analogues and other compounds. The true share with any hit is near 1.4%.

SMILES	KLK5 inh	FXIa inh 1536	thrombin 1536	FXIIa inh 1536	Calpain2 inh
O=C(NCC1COc2ccccc2O1)c1c[nH]c2ccc(S(=O)(=O)N3CCOCC3)cc2c1=O (stereo unspecified)	-15	13	2	19	0
COc1ccccc1CNC(=O)c1cn(C)c2ccc(S(=O)(=O)N3CCCC3)cc2c1=O	-6	-4	45*	6	2
O=C(Cc1c2ccccc2nc2ccccc12)c1ccccc1	-10	2	-3	9	-34
O=C(CS(=O)(=O)c1ccc2ccccc2c1)Nc1ccccc1Cl	58*	11	16	20	21
Cn1c(SCC(=O)N2CCCC2)nc2cccnc21	-5	2	0	10	24
CC(C)c1ccc(OCC(=O)Nc2ccc(OC(F)(F)F)cc2)cc1	-11	0	-11	12	-18
O=c1cc(CN2CCN(S(=O)(=O)c3ccccc3[N+](=O)[O-])CC2)nc2sccn12	-18	-6	1	-6	-19
O=C(O)/C=C/S(=O)(=O)c1ccc2ccccc2c1	4	2	-1	9	3
CCOc1cccc(CNc2ccc(O)cc2)c1OCc1ccc(Cl)cc1Cl	1	-2	1	0	68*
CCCCSc1nc2c(cc1C#N)CCC2	104*	5	14	2	13
CC(=O)c1ccc(N2CCN(C(=O)CCCn3c(=S)[nH]c4cc5c(cc4c3=O)OCO5)CC2)cc1	-6	4	4	11	-32
COc1ccnc(-n2cccc2C#N)c1C#N	x	-5	-8	0	-2
CC(C)CNC(=O)CN(C1CCCCC1)S(C)(=O)=O	52*	3	24	10	7
CCN1CCN(C(=O)CSc2cc(=O)n(CC)c3ccccc23)CC1	5	-3	1	6	-23
Brc1ccc(-c2csc(N3CCOCC3)n2)cc1	-12	0	6	7	15
S=c1[nH]nc(C(c2ccccc2)C2CCCCC2)o1 (stereo unspecified)	2	2	-1	12	-16
O=c1cc(N2CCCCC2)c(-c2ccccc2)nn1Cc1ccc(Cl)cc1Cl	12	2	-5	7	54*
NC(=O)c1cc(Br)cc(C2CCCCC2)c1O	7	8	-2	5	-29
NC(=O)c1nc(-c2ccco2)nc2c1[nH]c(=O)n2-c1ccc(Cl)c(Cl)c1	-3	2	0	8	-30
CC(=O)c1ccc(N2CCN(S(=O)(=O)c3cccc(S(=O)(=O)N4CCOCC4)c3)CC2)cc1	90*	9	12	47*	-10
Cc1sc(NC(=O)CN(C)C2CCCCC2)nc1-c1ccc2c(c1)CCN2S(=O)(=O)c1ccccc1	43*	5	21	14	-202
COc1ccc(N(C(=O)C(C)C)S(=O)(=O)c2cccc([N+](=O)[O-])c2)cc1	-16	-9	-6	3	-13
N#Cc1c[nH]n2c(=O)c3c(nc12)CCCC3	70*	-1	1	-1	8
O=C(Cn1nnc(-c2cccc(C(F)(F)F)c2)n1)N1CCOCC1	51*	23	33	17	16
O=C(Cn1nnc(-c2ccc(N3CCOCC3)cc2)n1)N1CCOCC1	4	0	-2	4	15
SMILES	KLK5 inh	FXIa inh 1536	thrombin 1536	FXIIa inh 1536	Calpain2 inh
CC(C)(C)NC(=O)NC(=O)CN1CCN(S(=O)(=O)c2ccc3c(c2)OCCO3)CC1	4	-1	3	12	22
CCCCNC(=S)NCc1ccc2[nH]c3c(c2c1)CCCC3	-1	-1	-2	15	63*
CSc1nc(N)n2nc(-c3ccc(Cl)cc3)cc2n1	6	5	2	5	-2
Cc1cc(Br)c2[nH]c3c(c2c1)CCCC3=O	0	31	3	54*	-98
O=C(CSc1nc2ccccc2n1Cc1ccccc1)N/N=C/c1ccccc1C(=O)O	2	1	0	10	-8
Cc1ccc(Cl)cc1NC(=O)Nc1cccs1	-5	-1	-8	-7	-10
N#Cc1cccc(C#N)c1Oc1ccc(S(=O)(=O)Nc2ccccc2)cc1	1	1	0	7	24
C=CCNC(=S)N/N=C/c1ccc(C)cc1C	-1	3	-3	7	38
COC(=O)CC1C(=O)NCCN1C(=O)OC(C)(C)C (stereo unspecified)	0	0	-1	x	6
O=[N+]([O-])c1ccc(C2Nc3cccc4cccc(c34)N2)cc1	63*	15	12	9	27
CCN1/C(=C/c2ccc3cccc(C)c3[n+]2CC)Sc2ccccc21	51*	13	40	28	46
CCN(CC)S(=O)(=O)c1ccc(C)c(NC(=S)NNC(=O)C2CC2)c1	-71	7	-4	7	76*
CC(C)(C)C(=O)/C=c1\s/c(=C\c2ccc(-c3ccc([N+](=O)[O-])cc3)o2)c(=O)n1CC(=O)NC(N)=O	-3	5	2	4	-242
Cn1c(SCC(=O)N2c3ccccc3CCc3ccccc32)nnc1-c1cc2ccccc2cc1O	30	7	101*	14	-44
O=C(Cn1cc2c(n1)CCCCC2)Nc1c(F)c(F)cc(F)c1F	-4	-3	-4	-1	-15
O=C(Nc1ccccc1Cl)c1ccccc1Cl	-6	5	3	13	-18
CCn1nc(CC(=O)O)c2ccccc2c1=O	19	66*	26	26	11
COc1ccc(CCNCC2C(Oc3ccc(Cl)cc3)C(=O)N2c2ccccc2C)cc1OC (stereo unspecified)	x	1	-4	8	38
O=C(C[n+]1ccn(CCCNP2(=O)C=C(c3ccccc3)OC(c3ccccc3)=C2)c1)c1cccs1	-8	-22	-13	-1	22
CC(C(=O)O)N1C(=O)/C(=C/C=C/c2ccco2)SC1=S (stereo unspecified)	59*	0	15	-5	x
COc1cc(C)c(S(=O)(=O)NCc2cccs2)cc1C	27	8	30	108*	12
O=C1C=C(O)c2c(O)cccc2C1=O	11	11	55*	18	5
CN(C)c1ccc(C(=S)N2CCOCC2)cc1	-5	12	-7	45*	26
COc1cc(C(=O)N2CCN(C/C=C/c3ccccc3)CC2)cc(OC)c1OC	14	9	1	19	-21
CC(C)NC(=O)CSc1nc(-c2ccccc2)cs1	21	46*	40*	26	21
COC(=O)CSc1nnc(-c2sc3cc(OC)ccc3c2Cl)n1C	3	23	0	48*	14

Screening data: PubChem BioAssay, several laboratories
